This is a sample that favours compounds with a hit; in the whole collection about 2.1% have one here.
RanGTP-Impb inh: inhibitors of RanGTP-importin-beta interaction, primary screen, biochemical, FRET, CFP-Ran, YFP-importin-beta, homogeneous. cell-free CFP-Ran/YFP-importin-beta FRET ratio. inhibition, % (no concentration beside the values). 300,000 tested, 1.1% active;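 active = more than half of the replicate wells show a fall in the fluorescence ratio signal beyond about 16%, limit read from the data, passing the limit was not always enough; inconclusive = exactly half of the replicate wells pass the set limit; inactive = fewer than half of replicates pass the limit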;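 also: 0% = DMSO wells and 100% = Ran loaded with GDP instead of GTP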
Hck-Nef inh: human Hck-Nef kinase inhibition; P08631; Recombinant Hck-YEEI plus Nef, Z-Lyte FRET kinase assay; inhibition, % at 20 µM; 220,000 tested, 0.68% active; AID 463187;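 active = Hck-Nef kinase inhibition above about 50%, limit read from the data; inactive = inhibition below that limit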;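 also: 0% = DMSO with Hck plus Nef and 100% = Hck alone without Nef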
Target sequence (P08631 whole entry, looked up): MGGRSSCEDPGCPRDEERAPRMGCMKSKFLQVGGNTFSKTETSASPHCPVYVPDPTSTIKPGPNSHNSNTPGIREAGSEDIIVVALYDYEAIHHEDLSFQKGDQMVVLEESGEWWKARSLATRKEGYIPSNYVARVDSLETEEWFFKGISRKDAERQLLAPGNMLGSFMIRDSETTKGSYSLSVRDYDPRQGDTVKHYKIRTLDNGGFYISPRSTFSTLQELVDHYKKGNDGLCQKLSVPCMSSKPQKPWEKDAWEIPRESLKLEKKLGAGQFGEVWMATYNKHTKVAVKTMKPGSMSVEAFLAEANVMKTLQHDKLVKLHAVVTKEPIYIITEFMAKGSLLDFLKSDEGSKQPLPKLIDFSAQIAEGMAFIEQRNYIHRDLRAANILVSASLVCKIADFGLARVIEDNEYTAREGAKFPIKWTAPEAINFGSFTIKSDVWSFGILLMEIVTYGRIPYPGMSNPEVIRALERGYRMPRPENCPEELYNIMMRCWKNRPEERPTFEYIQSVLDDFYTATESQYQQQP
Runt-CBFb FRET: blocks binding of human RUNX1 Runt domain to CBFb. Q01196+Q13951. Cerulean-Runt/Venus-CBFb FRET ratio 530/480, 1 h. inhibition, % at 20 µM. 220,000 tested, 0.46% active. AID 1496;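 active = inhibition over about 50% at 20 µM in the single-dose screen, limit read from the data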;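 also: 0% = DMSO wells and 100% = excess unlabeled CBFb competitor control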
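Assay system: Cerulean-Runt domain fusion protein, energy donor; Signal: fluorescence energy transfer, 422 nm excitation, 530/480 nm emission; Timing: 1 h compound exposure, room temperature; Control set: unlabeled CBFb; Medium: Tris buffer pH 7.5 with salts and BSA; Compound: single test concentration of 20 µM, 1% DMSO final; Probe or stimulus: Venus-CBFb 100 nM.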
Runt-SMMHC FRET: Runt domain-CBFb-SMMHC interaction inhibition; Cerulean-Runt/Venus-CBFb-SMMHC FRET ratio 530/480, 1 h; AID 1434; Q01196+Q13951; 220,000 tested, 0.74% active; inhibition, % at 20 µM;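 active = mean inhibition across duplicate retests at 20 µM reaching about 50%, limit read from the data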;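 also: 0% = DMSO wells and 100% = wells with excess untagged CBFb-SMMHC; inhibitors lower the FRET ratio by blocking Runt binding to CBFb-SMMHC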
p97 inhibitor: blocks human p97 ATPase activity; AID 1481; P55072; recombinant p97 ATPase, Kinase-Glo ATP luminescence, 3 h; 220,000 tested, 0.42% active; inhibition, % at 8 µM; in the data active = inhibition above about 15%;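 also: 0% = DMSO vehicle and 100% = wells lacking enzyme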
Tb hexokinase: blocks Trypanosoma brucei hexokinase 1 activity; recombinant TbHK1, G6PDH-coupled NADH A340; inhibition, % at 10 µM; 220,000 tested, 0.11% active;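 active = inhibition of 50% or more in the single-dose primary screen; inactive = inhibition below 50%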
p97 inh conf: human p97 ATPase inhibition, confirmation; 760 tested, 44% active; inhibition, % at 8 µM; recombinant p97 ATPase, Kinase-Glo ATP luminescence; shares compounds with p97 inhibitor;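 active = percent inhibition of p97 ATPase above a set limit, the primary screen's mean plus 3 SD, cut at about 15% in these data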;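 also: 0% = DMSO wells and 100% = wells lacking p97 protein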
* = called active by the depositor; ? = inconclusive; . = not tested or not shown.

SMILES	RanGTP-Impb inh	Hck-Nef inh	Runt-CBFb FRET	Runt-SMMHC FRET	p97 inhibitor	Tb hexokinase	p97 inh conf
Cc1ccc(C)c(N(CC(=O)NC(C)(C)C)C(=O)CCC(=O)Nc2nccs2)c1	3	.	.	.	.	.	.
COc1ccccc1C(=O)NCC(=O)N/N=C/c1ccncc1	-2	12	4	0	16*	8	1
COc1ccc(C2=NN(c3ccccc3)C(=O)/C2=C\c2ccc(O)c(OC)c2)cc1	1	14	-5	-6	35*	-13	7
COc1ccc(OCC(=O)NCc2ccc(Cl)cc2)cc1	1	.	.	.	.	.	.
CCOc1ccc(N2C(=O)S/C(=C\c3cc(OC)c(OC)c(OC)c3)C2=O)cc1	-1	19	-3	-7	4	-32	.
COc1cc(C(=O)c2nccc3cc(OC)c(OC)cc23)c([N+](=O)[O-])cc1OC	1	23	-5	3	30*	-14	25*
Cc1ccc(C(C)(O)CS(=O)(=O)Cc2ccccc2)cc1 (configuration not stated)	-3	.	.	.	.	.	.
O=C(NN=C1CCCCC1)c1ccccc1-n1cccc1	0	.	.	.	.	.	.
CCn1c2ccccc2c2cc(NC(=O)CSc3nnc(-c4cccc(C)c4)o3)ccc21	-2	-1	1	1	15*	-13	24*
CC(=O)Nc1nn(C)c2nc3cc(C)ccc3cc12	9	10	-2	-8	8	-13	.
COCCCn1c(C(=O)N2CCOCC2)cc2c(=O)n3cccc(C)c3nc21	-1	.	.	.	.	.	.
O=C(NCc1ccco1)c1sc(=S)n2c1[nH]c(=O)c1ccccc12	3	4	10	-4	15*	-11	25*
COc1ccc2ccc3c(c2c1)N=C[C@]1(O3)N(C)c2ccccc2C1(C)C	1	1	6	2	24*	-11	2
OCC1(Cc2ccccc2)CCCN(Cc2ccn[nH]2)C1 (configuration not stated)	1	20	0	-1	5	-1	.
Cc1c(NS(=O)(=O)c2ccccc2)c(=O)n(-c2ccccc2)n1C	-2	-2	1	-2	6	3	.
O=C(Nc1cccc(NC(=O)c2ccco2)c1)c1ccc2c(c1)OCCO2	2	13	-2	4	17*	8	5
NC(=O)c1ccc[n+](CC(=O)Nc2ccccc2C(=O)O)c1	2	.	.	.	.	.	.
CN(C)S(=O)(=O)c1cccc(NC(=O)Cc2ccc(-c3ccccc3)cc2)c1	-1	.	.	.	.	.	.
O=C(Nc1cc(Cl)ccn1)C1(c2ccccc2)CC1(Cl)Cl (configuration not stated)	-1	6	1	0	17*	-6	25*
CCN1C(=O)/C(=C2/C=Cc3cc(C)ccc3N2CC)N(C)C1=S	-3	2	8	0	-8	-21	.
Cc1ccc(NC2(c3nnnn3-c3c(C)cccc3C)CCCCC2)cc1	1	0	2	3	-9	17	.
C=Cc1ccc(Cn2c(=O)n(C)c(=O)c3sccc32)cc1	-1	.	.	.	.	.	.
CC(C)[C@H](NC(=O)Nc1ccccc1F)C(=O)O	?	4	1	-4	15*	2	8
COc1ccc(-c2cc(=O)n(CCC#N)[nH]2)cc1	0	3	-1	-4	25*	22	2
O=C(c1ccco1)[C@@H]1[C@@H]2C(=O)N(c3ccc(Br)cc3)C(=O)[C@@H]2C2c3ccccc3C=CN21 (some centres not stated)	.	1	-20	-56	2	-10	.
SMILES	RanGTP-Impb inh	Hck-Nef inh	Runt-CBFb FRET	Runt-SMMHC FRET	p97 inhibitor	Tb hexokinase	p97 inh conf
OCCCc1nc2n(n1)C(c1cccs1)C=C(c1ccccc1)N2 (configuration not stated)	-54	2	-4	-137	4	-30	.
CCCCn1c(O)c(/C=C/C=C/C=Nc2ccccc2)sc1=S	4	45	1	-19	0	13	.
Cc1cc(OC(=O)c2ccc(S(=O)(=O)N3CCCCC3)cc2)c([N+](=O)[O-])c(=O)[nH]1	-4	10	1	1	15*	-1	4
CCOC(=O)/C(C(N)=NCCO)=C(/O)c1ccccc1	1	-1	2	-10	24*	-9	4
O=C(CSc1nnc(NC(=O)C2CC2)s1)Nc1ccccc1Cl	2	.	.	.	.	.	.
CN(C)S(=O)(=O)c1cccc(NC(=O)c2ccc3nccnc3c2)c1	-6	3	1	-1	-3	-10	.
CCS(=O)(=O)N1CCC(c2nc3ccccc3[nH]2)CC1	-2	.	.	.	.	.	.
CN(C)CCCn1c(N)c(C#N)c2nc3ccccc3nc21	61*	29	9	80*	32*	-22	7
Cn1nnc2cc(C(=O)N3CCSCC3)ccc21	.	3	-2	-6	17*	1	7
CCn1c2ccccc2c2cc(NC(=O)CSc3nccc(=O)[nH]3)ccc21	1	25	-4	-4	20*	-9	29*
COc1ccc(-c2cc(=O)[nH][nH]2)cc1	1	-1	4	1	-3	1	.
CN1CCC(=NOc2ccc([N+](=O)[O-])cc2)CC1	0	24	1	-2	0	-14	.
COCCCNC(=O)c1cn(-c2cccc(OC)c2)c(=O)c2ccccc12	4	.	.	.	.	.	.
Cc1ccc2nc(/C(C#N)=C\c3ccc([N+](=O)[O-])o3)[nH]c2c1	?	3	-21	-56	16*	-10	32*
Cc1cc(C)c(S(=O)(=O)N(C)CC(=O)N2CCCCC2)c(C)c1	-1	-3	0	2	-6	-7	.
CCOc1ccccc1NC(=O)c1cc(C(=O)c2cc(Br)ccc2O)coc1=N	.	18	-3	-9	25*	-9	34*
O=C(CC1CCCC1)Nc1ccc2c(c1)CCC2	-4	1	-4	-2	46*	0	4
O=C(COc1ccc(S(=O)(=O)N2CCOCC2)cc1Cl)NCC1CCCO1 (configuration not stated)	1	.	.	.	.	.	.
O=C(O)c1cccc(NN=C2c3ccccc3-c3ccccc32)c1	-5	-3	-4	-3	38*	-1	45*
Cn1c2ccccc2c(=O)c2c(=O)n(Cc3ccco3)c(-c3ccc(Cl)cc3Cl)nc21	0	37	50	9	33*	-17	24*
C/C(N)=C(/C#N)C(=O)COc1ccc(Cl)cc1Cl	?	13	-1	2	-2	-2	.

Screening data as filed in PubChem BioAssay.
